# Assay outcomes (PubChem)
# Hits are enriched below; roughly 2.4% of the tested compounds scored in any of these assays.
# NPY-Y2 PAM-ag – potentiators or agonists of human neuropeptide Y receptor Y2 | AID 1359 | activation, % at 3.6 µM | 0.45% of 220,000 active | P49146 | cells expressing NPY-Y2, potentiator/agonist read-out; in the data active = activation above about 27%;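 note: cells stimulated with NPY near EC25 plus isoproterenol at EC100; 0% = vehicle plus submaximal agonist and 100% = vehicle plus saturating agonist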
# Target sequence (P49146 whole entry, looked up): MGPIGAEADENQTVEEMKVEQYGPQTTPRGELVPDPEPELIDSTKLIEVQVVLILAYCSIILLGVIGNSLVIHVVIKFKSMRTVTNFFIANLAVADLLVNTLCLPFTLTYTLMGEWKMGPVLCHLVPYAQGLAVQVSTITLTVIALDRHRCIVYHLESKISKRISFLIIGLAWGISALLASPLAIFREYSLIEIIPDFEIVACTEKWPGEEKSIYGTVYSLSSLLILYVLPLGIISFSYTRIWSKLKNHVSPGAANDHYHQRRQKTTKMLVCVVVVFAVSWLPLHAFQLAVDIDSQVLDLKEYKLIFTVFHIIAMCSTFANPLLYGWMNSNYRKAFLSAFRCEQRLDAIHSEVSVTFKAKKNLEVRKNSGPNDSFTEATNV
# NPY-Y1 antag – blocks the human neuropeptide Y Y1 receptor; P25929; HEK293-CNG Y1 cells, membrane potential fluorescence; NPY at EC95, then isoproterenol; inhibition, % at 3.6 µM; 1% of 200,000 active; AID 1040;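 active = inhibition above the campaign mean inhibition of all tested compounds plus 3 SD, cut at about 20% in these data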;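 note: 0% = DMSO wells given NPY plus isoproterenol and 100% = isoproterenol alone without NPY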
#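 Test system: HEK293 cells co-expressing NPY Y1 receptor and cyclic-nucleotide gated channel; Also added: NPY (25 nM), isoproterenol (1 µM), Ro 20-1724 (25 µM); Compound dosing: one concentration, 3.6 µM, in 0.4% DMSO; Timing: dye 3 h, compound 60 min room temperature, stimulation 45 min; Technique: Membrane-potential fluorescent dye readout.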
# S1P4 ag – activates the human S1P4 receptor; 0.35% of 220,000 active; activation, % at 4.98 µM; S1P4-expressing cell line, agonist reporter assay; AID 1509; in the data active = activation above about 11%;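 note: 0% = DMSO vehicle and 100% = reference agonist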
# NPY1 pot ag – human NPY-Y1 potentiation or agonism, primary screen; activation, % at 3.6 µM; 0.37% of 220,000 active; AID 1304; NPY-Y1 expressing cells, potentiator/agonist activation; in the data active = activation above about 33%, passing the limit was not always enough;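 note: cells stimulated with NPY at EC10 then isoproterenol at EC100; 0% = low agonist plus stimulus and 100% = saturating agonist plus stimulus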
# S1P4 antagonist – human S1P4 receptor antagonism. AID 1510. inhibition, % at 4.98 µM. S1P4-expressing cells, antagonist mode, reporter read-out. 0.26% of 220,000 active; in the data active = inhibition above about 29%;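 note: 0% = wells stimulated with agonist and 100% = vehicle wells without agonist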
# NPY Y2 blocker – antagonists of human neuropeptide Y receptor Y2; NPY-Y2 expressing cells, antagonist mode; 0.99% of 140,000 active; AID 793; inhibition, % at 2.7 µM; P49146; in the data active = inhibition above about 17%;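 note: 0% = vehicle with agonist challenge and 100% = reference antagonist with challenge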
# Numbers without * were called inactive; nt = not tested or not shown.
SMILES,NPY-Y2 PAM-ag,NPY-Y1 antag,S1P4 ag,NPY1 pot ag,S1P4 antagonist,NPY Y2 blocker
Clc1ccc(COn2c(-c3ccccc3)nc3ccccc32)cc1,-77.4,53.6*,-0.3,-110.9,9.1,37.2*
CCCCCC1CCC(C(=O)O)CC1 (configuration not stated),-13.1,26.1*,-1.2,-37.6,10.1,12.1
CCc1nc(N2CCN(Cc3ccc4c(c3)OCO4)CC2)c2oc3ccccc3c2n1,-44.9,26.3*,-1.7,-103.3,3.6,20.8*
N#Cc1nc(COc2ccc(Cl)cc2)oc1N1CCN(Cc2ccccc2)CC1,-37.4,33.5*,0.3,-49.1,-1.2,32.1*
CC(C)C(c1nnnn1Cc1ccc(F)cc1)N1CCN(C2CCCC2)CC1 (configuration not stated),-16.2,9.7,1.5,-16.4,14.3,nt
O=C(OCn1ncc(Cl)c(Cl)c1=O)c1cccc(C(F)(F)F)c1,-1.9,-0.8,-3.9,16.3,34.0*,2.8
N#Cc1nc(-c2ccco2)oc1N1CCC(Cc2ccccc2)CC1,-20.4,20.8*,0.7,-22.8,-5.1,20.4*
Cc1cc(Oc2ccc(C)c(Cl)c2)nc(SCC(=O)c2ccccc2)n1,-22.6,33.9*,-0.8,-73.5,-15.8,35.1*
Cc1ccccc1NC(=O)c1ccc(CN2CCC(Cc3ccccc3)CC2)cc1,38.0*,6.3,-2.1,20.1,-7.8,12.9
O=C(N[C@@H](Cc1c[nH]c2ccccc12)C(=O)O)c1ccc(Cl)cc1,-2.4,1.2,0.2,10.7,0.6,nt
COc1ccccc1N=C(C)C1=C(O)CC(c2ccccc2)CC1=O (configuration not stated),-13.9,21.0*,0.1,-27.7,13.1,nt
CCOC(=O)c1sc(NC(=O)CCN2CCN(C)CC2)c(C(=O)OCC)c1C,5.9,4.2,0.5,8.2,-2.8,nt
C=CCc1ccccc1OCC(O)CN1CCN(CCN2C(=O)c3cccc4cccc(c34)C2=O)CC1 (configuration not stated),45.3*,-6.3,9.6,53.9*,-19.2,3.0
Cc1ccc(-n2c(Cl)c(Cl)nc(Cl)c2=O)cc1,4.2,1.6,1.8,-6.3,75.7*,1.2
COc1ccc(NC(=O)C2CCCN2C(=O)Oc2ccccc2)cc1 (configuration not stated),-8.7,-3.2,0.8,0.8,-5.6,nt
CC(=O)NC(NC(=S)Nc1ccc(N=Nc2ccccc2)cc1)C(Cl)(Cl)Cl (configuration not stated),33.3,-14.3,1.3,45.6*,2.7,-7.7
CC(C)(C)OC(=O)COc1cc(OCC(=O)OC(C)(C)C)c2c(=O)cc(-c3ccccc3)oc2c1,-29.8,46.2*,0.8,-30.6,2.9,33.3*
c1ccc(-n2nnnc2Cc2nnnn2-c2ccccc2)cc1,-2.9,2.1,-0.8,-9.8,-20.4,nt
COc1ccc(CCNCC(O)COc2cccc(Br)c2)cc1 (configuration not stated),63.4*,-1.1,-0.9,74.7*,-3.3,nt
Cc1cccn2cc(CCNC(=O)Cc3cccs3)nc12,11.3,nt,2.1,10.8,5.2,nt
COc1ccc(N2CCN(c3oc(COc4ccccc4)nc3C#N)CC2)cc1,-11.7,38.8*,-1.5,1.1,-8.9,26.8*
C=C(C(=O)c1ccccc1)C(C(=C)C(=O)c1ccccc1)c1ccc(OC)cc1,-11.6,nt,-1.1,-15.2,-18.5,nt
O=c1c(-c2n[nH]c(=S)n2-c2ccccc2)cccn1Cc1cccc(Cl)c1,1.8,0.9,0.9,-14.2,2.0,nt
COc1ccc(/C=N/NC(=O)c2sccc2OCc2ccc(F)cc2)cc1OC,-26.6,11.7,1.0,-20.6,2.9,25.9*
CC1(C)CC(=O)C2=C(C1)OC(N)=C(C#N)C2c1cn(-c2ccccc2)nc1-c1ccc(F)cc1 (configuration not stated),65.4*,-0.9,5.7,67.9*,6.7,2.9
SMILES,NPY-Y2 PAM-ag,NPY-Y1 antag,S1P4 ag,NPY1 pot ag,S1P4 antagonist,NPY Y2 blocker
CC(=O)c1ccc(NC(=S)N(C)C2CCN(C)CC2)cc1,7.8,-4.8,-0.2,-9.5,-9.5,4.0
CC1CCN(CC(O)COCCC23CC4CC(CC(C4)C2)C3)CC1 (configuration not stated),-33.4,8.7,-1.8,2.1,6.6,15.9
Cn1nc(-c2ccccn2)nc2c(=O)n(C)c(=O)nc1-2,-55.3,nt,0.5,-18.3,104.0*,nt
CCc1nc(N2CCCCC2)c2oc3ccccc3c2n1,-31.1,7.5,-4.9,-30.1,-5.1,14.1
CCc1nc2ccccc2n1CC(O)COCC1CC=CCC1 (configuration not stated),-7.3,1.1,0.5,-7.7,5.2,nt
CCOc1ccc(S(=O)(=O)N2CCOCC2)cc1[N+](=O)[O-],0.4,5.1,1.3,-6.5,-16.1,nt
COC(=O)C1=C(N)N(c2ccccc2F)C2=C(C(=O)CC(C)(C)C2)C1c1ccc(OC)c(OC)c1 (configuration not stated),2.3,-1.0,3.4,-5.7,-3.7,3.2
Cc1ccc(C(c2nnnn2C(C)(C)C)N(Cc2ccco2)Cc2cccs2)cc1 (configuration not stated),-14.4,5.4,1.2,8.2,-14.3,18.2*
O=C1CC(=C(c2ccccc2)c2ccccc2)C(=O)N1CCCN1CCN(c2cccc(Cl)c2)CC1,62.5*,-0.9,-2.1,75.4*,24.6,1.4
O=C(CC1C(=O)NCCN1C(=O)Nc1ccc(C(F)(F)F)cc1)Nc1ccc(F)cc1 (configuration not stated),40.8*,nt,-0.3,69.3*,7.3,nt
CC(COC(=O)c1ccccc1)(COC(=O)c1ccccc1)/[N+]([O-])=C/c1ccccc1,-10.2,21.3*,-0.7,-14.3,-7.7,18.3*
CC(C)(CO)NCC(O)COc1ccc2c(c1)CCC2 (configuration not stated),88.4*,-13.2,-2.0,100.6*,-6.5,2.8
COn1c(SCc2cccnc2)nc2ccccc2c1=O,-18.0,4.8,0.4,-3.5,7.1,0.8
COc1ccc(C2c3c(-c4cc(Cl)c(C)cc4O)n[nH]c3C(=O)N2Cc2cccnc2)cc1OC (configuration not stated),-19.1,44.7*,0.8,-8.9,-1.9,55.3*
COc1ccc(Cc2nnc(NC(=O)c3cccc([N+](=O)[O-])c3)s2)cc1,9.0,-3.0,3.0,0.8,5.6,2.5
C=CCc1ccccc1OCC(O)CN(CC)CC (configuration not stated),88.8*,-14.7,1.0,102.9*,-12.9,1.5
CC1CCN(C(=S)c2cn(Cc3ccccc3F)c3ccccc23)CC1,-16.6,45.1*,0.0,-6.7,-7.4,28.8*
CC(C)CNS(=O)(=O)c1ccc(CCC(=O)NCCC2=CCCCC2)cc1,-10.6,-0.2,0.4,20.8,2.1,nt
COc1ccc(N2CCN(c3oc(COc4ccc(Cl)cc4Cl)nc3C#N)CC2)cc1,-15.9,51.8*,2.1,-51.0,4.8,10.8
CCOC(=O)C1=C(O)C(=O)N(CCCn2ccnc2)C1c1ccc(OC)cc1 (configuration not stated),-9.3,3.4,-1.1,-6.2,-16.7,nt
Clc1ccccc1Cc1noc(CN2CCN(Cc3ccccn3)CC2)n1,-0.8,-0.7,0.4,8.7,-12.2,nt
